# Measured values from PubChem BioAssay.
# Calls of active or inactive are those of the source.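 The calls were made as follows, unless noted: active = viability at or under a set limit in both replicates, limit being median viability minus 3 SD (cut at about 48% in these data, passing the limit was not always enough); inconclusive = at or under the limit in just one replicate; inactive = at or above the limit in both replicates.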
# Tests used:
# [1] = HUVEC growth inhibition – cell-based, human, primary screen (AID 575;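 active = viability at or below 30% in both replicate assays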;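 also: 100% = median of untreated cell wells with 0.1% DMSO on each plate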); details: HUVEC proliferation, CellTiter-Glo luminescence, 72 h; at 10 µM; stronger effect = lower value
# Method in brief: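 system = HUVEC primary cells | amount = 1250 cells/well | buffer or medium = supplemented EBM, 2% fetal bovine serum | dosing = single-point 10 µM, DMSO 0.1% final | times = 72 h compound incubation | detection = CTG luminescence | read-out = % viability relative to median vehicle-well signal on each plate | control set = vehicle and MePR control wells | format = collagen-coated 384-well format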
# [2] = growth inhibitors of H69AR lung tumor, primary screen, human, duplicate replicates (AID 580); details: H69AR lung tumor cells viability, ATP luminescence, 72 h; at 10 µM; stronger effect = lower value;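 also: 100% = mean luminescence of untreated wells and 0% = no signal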
# [3] = reversal of MRP1-mediated doxorubicin resistance, pilot screen, H69AR cells, doxorubicin co-treatment (AID 601;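 active = viability loss from added drug above about 55%, and viability with drug at most 40%, in both replicates, limit read from the data, passing the limit was not always enough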); details: CellTiter-Glo, 72 h, at 10 µM; for differential viability (reversal): stronger effect = higher value
# [4] = 384-well plate pilot, post-Golgi transport modulator project, inhibition of yeast transport mutant growth (AID 636; in the data active = inhibition above about 31%); details: absorbance 615 nm, about 18 h, stronger effect = higher value
# [5] = growth suppression of yeast trafficking mutant, preliminary HTS, modulators of trafficking downstream of Golgi apparatus project, 1536-format plate, OD 615 nm (AID 637; in the data active = inhibition above about 30%); details: yeast transport mutant growth, absorbance 615 nm, 18 h; stronger effect = higher value
# [6] = H69AR cells + 2 uM doxorubicin, measured here: viability with 2 uM doxorubicin, stronger effect = lower value
# [7] = H69AR cells, compound alone cytotoxicity
Structure (SMILES),viability [1],viability [2],differential viability (reversal) ([3]; H69AR cells + 2 uM doxorubicin),"viability [3, 6]","viability [3, 7]",inhibition [4],inhibition [5]
N#Cc1nc(-c2ccccc2Cl)oc1N1CCOCC1,84.2% (inactive),86.8% (inactive),3.5% (inactive),83.3%,86.8%,-3.47% (inactive),14.1% (inactive)
COc1ccc(CCN2C(=O)C3C4C=CC(C4)C3C2=O)cc1OC (configuration not stated),97.7% (inactive),99.8% (inactive),5.05% (inactive),94.8%,99.8%,-6.71% (inactive),-4.44% (inactive)
COc1cccc(OC)c1OCCCSc1nc(C)cc(=O)[nH]1,107% (inactive),91.1% (inactive),-5.15% (inactive),96.2%,91.1%,-4% (inactive),-5.56% (inactive)
O=C1c2ccccc2C(=O)N1CCCCN1CCN(CCCCN2C(=O)c3ccccc3C2=O)CC1,93% (inactive),97.5% (inactive),12.7% (inactive),84.8%,97.5%,-7.33% (inactive),6.98% (inactive)
COc1ccccc1NC(=O)N1CCN(c2ccccc2F)CC1,108% (inactive),93.8% (inactive),19.5% (inactive),74.3%,93.8%,-5.87% (inactive),1.11% (inactive)
CN(CC(=O)Nc1ccncc1)S(=O)(=O)c1ccccc1,110% (inactive),95.8% (inactive),11.9% (inactive),83.9%,95.8%,-7.63% (inactive),-0.63% (inactive)
Cc1cc(NC(=O)c2ccc(Cl)cc2)no1,96.1% (inactive),87.5% (inactive),5.82% (inactive),81.7%,87.5%,2.86% (inactive),18.2% (inactive)
Cc1cc(C)n(S(=O)(=O)c2cc(C(=O)O)c(Cl)cc2Cl)n1,102% (inactive),82.6% (inactive),-10.2% (inactive),92.8%,82.6%,-3.47% (inactive),4.29% (inactive)
CCOC(=O)CS(=O)(=O)c1nc(-c2ccccc2)cc(C(F)(F)F)n1,5.62% (active),1.61% (active),0.47% (inactive),1.14%,1.61%,0.39% (inactive),-0.63% (inactive)
CC(C)Cc1nc2oc3c(N4CCN(CCO)CC4)ncnc3c2c2c1CCCC2,52.4% (inactive),42.6% (active),-12.1% (inactive),54.7%,42.6%,-0.26% (inactive),-6.33% (inactive)
OCCn1c(CSc2nnc(-c3ccco3)n2-c2ccccc2)nc2ccc(Cl)cc21,68.7% (inactive),84.9% (inactive),3.29% (inactive),81.7%,84.9%,-5.45% (inactive),-3.97% (inactive)
Cc1ccc(C(=O)CSc2nnc(CNc3ccc(C)cc3C)o2)cc1,81.7% (inactive),81.2% (inactive),0.795% (inactive),80.4%,81.2%,-0.92% (inactive),-10.5% (inactive)
O=C(Cc1c[nH]c2ccccc12)N1CCc2ccccc21,88.9% (inactive),80.7% (inactive),13.1% (inactive),67.5%,80.7%,-2.99% (inactive),-2.86% (inactive)
O=C(Cc1ccccc1)Nc1nnc(-c2cccs2)s1,96.8% (inactive),61.1% (inactive),-6.04% (inactive),67.1%,61.1%,-2.99% (inactive),3.02% (inactive)
CCOC(=O)c1c(NC(=O)c2ccoc2C)sc2c1CCC2,93.3% (inactive),78.9% (inactive),-9.7% (inactive),88.6%,78.9%,-3.82% (inactive),0.95% (inactive)
Cc1ccnc(NC(=O)Nc2ccc(F)cc2)c1,99.9% (inactive),104% (inactive),12.9% (inactive),91.2%,104%,-2.08% (inactive),-8.41% (inactive)
CC(C)C(c1nnnn1C1CCCC1)N1CCCc2ccccc21 (configuration not stated),80.3% (inactive),84.5% (inactive),-6.77% (inactive),91.2%,84.5%,1.33% (inactive),-3.65% (inactive)
Cc1c(NC(=O)C2CCCNC2=O)c(=O)n(-c2ccccc2)n1C (configuration not stated),107% (inactive),107% (inactive),-0.405% (inactive),107%,107%,-2.24% (inactive),3.33% (inactive)
Cc1ccc(S(=O)(=O)NC(C(=O)OCC(=O)NC2CCS(=O)(=O)C2)C(C)C)cc1 (configuration not stated),98.1% (inactive),92.9% (inactive),0.03% (inactive),92.8%,92.9%,-1.69% (inactive),0.63% (inactive)
CSc1nnc(-c2cnccn2)n1C,107% (inactive),90.7% (inactive),0.99% (inactive),89.7%,90.7%,-0.39% (inactive),4.92% (inactive)
O=C(CCNC(=O)c1ccc(Br)o1)NC1CCCC1,87% (inactive),95.1% (inactive),16.9% (inactive),78.2%,95.1%,-4.4% (inactive),4.29% (inactive)
CCS(=O)(=O)N1CCC(C(=O)N2CCOCC2)CC1,92.1% (inactive),98.5% (inactive),-1.11% (inactive),99.6%,98.5%,-0.52% (inactive),-0.16% (inactive)
CN(CCCC(=O)Nc1ccncc1)S(=O)(=O)c1ccc(Cl)cc1,56.2% (inactive),89% (inactive),-14.6% (inactive),104%,89%,0.65% (inactive),-5.87% (inactive)

Structure (SMILES),viability [1],viability [2],differential viability (reversal) ([3]; H69AR cells + 2 uM doxorubicin),"viability [3, 6]","viability [3, 7]",inhibition [4],inhibition [5]
Cc1cccc(NC(=O)CN(C)S(=O)(=O)c2ccccc2)n1,107% (inactive),95.2% (inactive),9.79% (inactive),85.4%,95.2%,-6.18% (inactive),2.54% (inactive)
CCCCCn1c(CN(C)Cc2ccccc2)nc2c1c(=O)n(C)c(=O)n2C,85.8% (inactive),79.8% (inactive),11.4% (inactive),68.3%,79.8%,1.45% (inactive),4.76% (inactive)
O=C(Nc1nc2ccc(S(=O)(=O)N3CCCC3)cc2s1)C1CCCO1 (configuration not stated),109% (inactive),97.7% (inactive),3.71% (inactive),93.9%,97.7%,-2.76% (inactive),0% (inactive)
Nc1nnc(Cc2ccc(Cl)cc2)s1,115% (inactive),102% (inactive),15.6% (inactive),86.3%,102%,-6.18% (inactive),3.49% (inactive)
Cc1ccc(NC(=O)CSc2nnc(-c3ccccn3)n2C)cc1,115% (inactive),91.5% (inactive),-0.845% (inactive),92.3%,91.5%,-7.73% (inactive),-8.89% (inactive)
COC(=O)Cn1c(=O)c2c(nc(Br)n2CC(=O)OC)n(C)c1=O,91.6% (inactive),86.5% (inactive),6.83% (inactive),79.7%,86.5%,-4.53% (inactive),-0.79% (inactive)
Cc1nc(SCC(=O)c2c[nH]c3ccccc23)n[nH]1,81.1% (inactive),95.9% (inactive),14.5% (inactive),81.4%,95.9%,-7.5% (inactive),-0.32% (inactive)
O=C(CSc1nnc(-c2ccncc2)o1)Oc1ccccc1,101% (inactive),102% (inactive),15.9% (inactive),85.9%,102%,-6.4% (inactive),3.02% (inactive)
COCCn1c(N)c(C(=O)Nc2sc3c(c2C(=O)OC)CCCC3)c2nc3ccccc3nc21,82.6% (inactive),92.3% (inactive),-0.35% (inactive),92.7%,92.3%,-4.42% (inactive),3.65% (inactive)
CCNc1oc(COc2ccccc2F)nc1C#N,89.8% (inactive),100% (inactive),22.9% (inactive),77.4%,100%,-2.6% (inactive),1.43% (inactive)
CCCn1c(SCC(=O)Nc2ccccc2C(=O)OCC)nc2c1c(=O)n(C)c(=O)n2C,102% (inactive),95.7% (inactive),2.55% (inactive),93.1%,95.7%,-8% (inactive),-3.02% (inactive)
Cc1c(C(=O)NCc2ccccn2)oc2ccccc12,99.6% (inactive),106% (inactive),25.7% (inactive),80.5%,106%,-0.92% (inactive),17.9% (inactive)
CC(OC(=O)c1cccc(NS(C)(=O)=O)c1)C(=O)Nc1ccc(N2CCOCC2)cc1 (configuration not stated),98.9% (inactive),96% (inactive),9.84% (inactive),86.1%,96%,0.78% (inactive),-2.54% (inactive)
CC(C)c1ccc(NC(=O)C2CC(=O)N(C(C)C)C2)cc1 (configuration not stated),89.2% (inactive),90.8% (inactive),3.6% (inactive),87.3%,90.8%,-2.34% (inactive),-2.86% (inactive)
Cc1nn(CC(O)Cn2c3c(c4ccccc42)CCN(C)C3=O)c(C)c1Br (configuration not stated),52.8% (inactive),69.8% (inactive),-12.1% (inactive),81.9%,69.8%,-4% (inactive),-2.54% (inactive)
O=C(Nc1nc(-c2ccc(S(=O)(=O)N3CCCCCC3)cc2)cs1)c1cccs1,73.6% (inactive),64.6% (inactive),-4.63% (inactive),69.2%,64.6%,-6.62% (inactive),-3.81% (inactive)
COc1cccc(C(=O)Nc2cnc(NC(=O)c3ccco3)cc2C)c1,103% (inactive),86.6% (inactive),8.55% (inactive),78.1%,86.6%,-2.21% (inactive),-4.44% (inactive)
S=c1[nH]c2ccc(Cl)cc2[nH]1,67.4% (inactive),84.9% (inactive),6.16% (inactive),78.7%,84.9%,-3.42% (inactive),6.35% (inactive)
CCC1Cc2c(nc3c4c(nc(N5CCOCC5)c(C#N)c24)NC(C)=N3)O1 (configuration not stated),94% (inactive),88.3% (inactive),6.83% (inactive),81.5%,88.3%,-2.99% (inactive),4.76% (inactive)
COc1ccc(NC(=O)CSc2nnc(-c3ccncc3)n2CC2CCCO2)c(OC)c1 (configuration not stated),89.2% (inactive),104% (inactive),5.88% (inactive),97.7%,104%,-6.36% (inactive),4.13% (inactive)
O=C1c2ccccc2C(=O)N1CCC(=O)N1CCc2ccccc21,101% (inactive),87.3% (inactive),-5.43% (inactive),92.7%,87.3%,-4.53% (inactive),5.08% (inactive)
Cn1c(=O)n(C)c2cc(NC(=O)C(F)(F)F)ccc21,68.9% (inactive),97.4% (inactive),11.6% (inactive),85.8%,97.4%,-0.92% (inactive),-7.94% (inactive)
CCOC(=O)C1CCN(C(=O)Nc2ccc(Cl)cc2Cl)CC1,100% (inactive),104% (inactive),19.9% (inactive),84.1%,104%,-4.61% (inactive),3.65% (inactive)
